Where “and” joins values, the source holds several entries; their conditions need not be identical. Equal values may be shown once.
Assays:
[1] = Glycation related cytotoxicity: test compound only, no MGO; type: cell-based, murine; conditions: mouse, RAW 264.7 macrophages
[2] = test system: LPS-induced nitric oxide production in RAW 264.7 macrophages; test: Anti-inflammatory; type: cell-based, murine; conditions: Mus musculus, RAW264.7, 24 h, read-out: NOS-IC50 value
Method in brief: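 Cells (2 x 10^5/well) were exposed to test compound (5-200 μg/mL) plus LPS 10 μg/mL for 24 h. Medium was mixed 1:1 with Griess reagent (1% sulfanilamide in 5% phosphoric acid; 0.1% naphthylethylenediamine-HCl) for 10 min at RT. A550 was read and nitrite taken from a sodium nitrite standard curve.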

[3] = NOS related cytotoxicity, SRB viability of RAW 264.7; type: cell-based, murine; conditions: mouse, RAW 264.7 macrophages
Method in brief: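 RAW 264.7 macrophages were maintained in high-glucose DMEM with 10% FBS and penicillin/streptomycin/[…] at 37 °C in humidified 5% CO2. The test compound's effect on their viability was measured by sulforhodamine B colorimetric staining, run alongside the LPS-stimulated nitrite assay.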

[4] = Selective cytotoxicity SRB assay, periodontal fibroblasts; type: cell-based; conditions: human, primary periodontal ligament fibroblasts (PDL), noncancerous
Method in brief: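 Primary human periodontal fibroblasts served as a noncancerous counter-screen for selective cytotoxicity. […] Assays were run in triplicate and reported as mean ± SD (n=3).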

[5] = molecular target: T1, Crude porcine PL type II (pancreatic lipase) (Sus scrofa, UniProt P00591); test: In vitro PL activity spectrophotometric assay; type: biochemical; conditions: PL-IC50 value, p-NPB substrate, 37 °C
T1 sequence (P00591 1-450): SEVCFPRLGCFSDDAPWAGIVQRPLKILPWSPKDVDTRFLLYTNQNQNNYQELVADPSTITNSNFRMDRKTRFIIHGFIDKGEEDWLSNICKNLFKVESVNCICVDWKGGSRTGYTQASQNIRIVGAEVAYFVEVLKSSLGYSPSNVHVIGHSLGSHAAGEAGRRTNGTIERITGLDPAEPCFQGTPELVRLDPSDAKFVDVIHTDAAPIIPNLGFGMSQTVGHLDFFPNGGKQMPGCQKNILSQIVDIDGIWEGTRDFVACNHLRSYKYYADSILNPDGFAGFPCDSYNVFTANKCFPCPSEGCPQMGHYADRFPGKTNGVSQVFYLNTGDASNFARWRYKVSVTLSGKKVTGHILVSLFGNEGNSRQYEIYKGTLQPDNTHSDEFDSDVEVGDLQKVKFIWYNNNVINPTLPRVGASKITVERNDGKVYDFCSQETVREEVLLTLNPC

[6] = test system: Methylglyoxal induced cytotoxicity in RAW264.7 murine macrophages; test: Antiglycation determination via methylglyoxal induced cytotoxicity; type: cell-based; conditions: RAW264.7, MGO 300 µM, 48 hr, SRB
[7] = test system: RAW 264.7 murine macrophages; test: Glycation related cytotoxicity: test compound only, no MGO; type: cell-based; conditions: RAW264.7, in absence of MGO, 48 hr, SRB

SMILES	IC50 at 48 h [1]	IC50 [2]	IC50 at 24 h [3]	IC50 at 72 h [4]	IC50 [5]	Glycation-IC50 value [6]	IC50 ([6]; read-out: Glycation-IC50 value)	Glycation related Cytotox.-IC50 value [7]	IC50 ([7]; read-out: Glycation related Cytotox.-IC50 value)
CCc1ccc(Nc2c(F)cc3c(=O)c(C(=O)O)cn(C4CC4)c3c2[N+](=O)[O-])cc1 [3a, 1-cyclopropyl-7-(4-ethyl-phenylamino)-6-fluoro-8-nitro-4-oxo-1,4-dihydro-quinoline-3-carboxylic acid]	437 µM and 180 µg/mL	309 µM and 127 µg/mL	> 200 mg/L	437 µM and 180 µg/mL	21.6 µM				
CCCCc1ccc(Nc2c(F)cc3c(=O)c(C(=O)O)cn(C4CC4)c3c2[N+](=O)[O-])cc1 [3b, 7-(4-butyl-phenylamino)-1-cyclopropyl-6-fluoro-8-nitro-4-oxo-1,4-dihydro-quinoline-3-carboxylic acid]		10.5 µg/mL and 23.8 µM	144 µg/mL and 327 µM	416 µM and 183 µg/mL	23.1 µM and 23.2 µM				
CCc1ccc(Nc2c(F)cc3c(=O)c(C(=O)O)cn(C4CC4)c3c2N)cc1 [4a, 8-amino-1-cyclopropyl-7-(4-ethyl-phenylamino)-6-fluoro-4-oxo-1,4-dihydro-quinoline-3-carboxylic acid]	3.05 µM and 1.2 µg/mL	60 µM and 22.9 µg/mL	> 200 mg/L	37.1 µM and 14.2 µg/mL	22.3 µM and 23.9 µM				
CCCCc1ccc(Nc2c(F)cc3c(=O)c(C(=O)O)cn(C4CC4)c3c2N)cc1 [4b, 8-amino-7-(4-butyl-phenylamino)-1-cyclopropyl-6-fluoro-4-oxo-1,4-dihydro-quinoline-3-carboxylic acid]	8.51 µM and 3.5 µg/mL	29.8 µM and 12.2 µg/mL	> 200 mg/L	407 µM and 167 µg/mL	74.7 µM and 69.6 µM				
CCc1ccc(-n2nnc3c4c(cc(F)c32)c(=O)c(C(=O)O)cn4C2CC2)cc1 [5a, 9-cyclopropyl-3-(4-ethyl-phenyl)-4-fluoro-6-oxo-6,9-dihydro-3H-[1,2,3]triazolo[4,5-h]quinoline-7-carboxylic acid]	84.1 µM and 33 µg/mL	51.5 µM and 20.2 µg/mL	> 200 mg/L	155 µM and 60.8 µg/mL	95.5 µM and 95.6 µM				
CCCCc1ccc(-n2nnc3c4c(cc(F)c32)c(=O)c(C(=O)O)cn4C2CC2)cc1 [5b, 3-(4-butyl-phenyl)-9-cyclopropyl-4-fluoro-6-oxo-6,9-dihydro-3H-[1,2,3]triazolo[4,5-h]quinoline-7-carboxylic acid]	161 µM and 67.7 µg/mL	98.8 µM and 41.5 µg/mL	> 200 mg/L	42.5 µM and 17.9 µg/mL	88.6 µM and 88.7 µM				
N=C(N)NN [Aminogaunidine, Aminoguanidine, reference compound]						(0.34±0.0 µg/mL)	3.1 ± 0.35 µM	(596.62±148.8 µg/mL )	5390 ± 1350 µM
COc1ccc2c(c1)c(CC(=O)O)c(C)n2C(=O)c1ccc(Cl)cc1 [Indomethacin, reference compound]		212 µM and 75.9 µg/mL	> 200 mg/L						
